The values below come from the RNAGym collection of RNA variant scans (doi:10.1126/science.aae0568).

B1: tRNA (parent)
chain: GUUCCGUUGGCGUAAUGGUAACGCGUCUCCCUCCUAAGGAGAAGACUGCGGGUUCGAGUCCCGUACGGAACG

Fewer inactive variants are shown than the library holds.

In the data set the parent is B1. Description: yeast fitness relative to wild type (ratio to wild type); higher = fitter; tRNA-Arg(CCU), competitive growth, 37 C, YPD. The procedure, abridged:
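Amplicons of the tRNA-Arg(CCU) gene were sequenced, 100-nucleotide paired-end, from the start population and from each end population of a pooled yeast competition. The competition, in six parallel replicates, lasted 24 hours in YPD at 37°C. Fitness relative to wild type was calculated from changes in genotype frequencies. Genotypes had to have ≥ 100 starting reads, and estimates < 0.5 were set to 0.5.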
As for GUGCCGUUGGCGUAGUGGUAUCGUGUCUCCCUCCCAAAGAGAAGACUGCGGGUUCGAGUCCCGUACGGAACG [U3G A15G A21U C24U U35C G38A], the yeast fitness was at most 0.5.
As for GUGCCGUUGGCGUAGUGGUAGCGCGCCUGUCUCCUAAGGAGAAGACUGUGGGUUCGUGUCCCGUACGGAACG [U3G A15G A21G U26C C29G C30U C49U A57U], the yeast fitness was at most 0.5.
Turning to GUCCCGUUGGCGUAAUGGUAACGCGUCUCCCUCCUAAGGAGAAGACCGUGAGUUCGAGUCCCGUACGGAACG [U3C U47C C49U G51A], the yeast fitness is at most 0.5.
In the case of GUCCCGUUGGCGUAAUGGUAACGCGUCUCCCUCCUAAGGAGAAGACGGCGGGUUCGAGUCCCGAACGGAACG [U3C U47G U64A], the yeast fitness was at most 0.5.
In the case of GUCCCGUUGGCGUAAUGGUAACGCGUCUCCCUCCGAAGGAGAAGACUGCGGGUUCGCGUCCCGUACGGACCG [U3C U35G A57C A70C], the yeast fitness is at most 0.5.
The result for GUCCCGUUGGCGUAAUGGUAACGCGGCUCCCUCCUAAGGAGAAGACUGCGGGUUCGAGUCCCGUACGGAACG [U3C U26G] reads 0.868; that for GUCCCGUUGGCGUAAUGGUAACGCGUCGCCCUCCUAAGCAGAAGACUGCGGGUUCGAGUCCCGUACGGAACG [U3C U28G G39C], at most 0.5; that for GUCCCGUUGGCGUAAUGGUAACGCGUCUCCCUCCUAAGGAGAAGACGGCGGGUUCGAGUCCCGUACGGAACG [U3C U47G], 0.7.
Turning to GUCCCGUUGGCGUAAUGGUAACGCGUCUCCCUCCUAAGGAGAAGACCGCGGGUUCGAGUCCCGUACGGAACG [U3C U47C], the yeast fitness was found to be 0.866.
The result for GUCCCGUUGGCGUAAUGGUAACGCGUCUCCCUCCUAAGGAGAAGACAGCGGGUUCGAGUCCCGUACGGAACG [U3C U47A] reads 0.907; that for GUGCCGUUGGCGUAAUGGUAACGCGUCUCCCUCCUGAGGAGAGGACUGCGGGUUCGAGUCCCGUACGGAACG [U3G A36G A43G], 0.735; that for GUCCCGUUGGCGUAAUGGUAACGCGUCUCCCUCCUAAGGAGAAGACUGCGGGUCCGAGUCCCGUACGGAACG [U3C U54C], 0.873.
The result for GUCCCGUUGGCGUAAUGGUAACGCGUCUCCCUCCUAAGGAGAAGACUGCGGGUACGAGUCCCGUACGGAACG [U3C U54A] reads 0.676; that for GUCCCGUUGGCGUAAUGGUAACGCGUCUCCCUCCUAAGGAGAAGACUGCGGGUGCGAGUCCCGUACGGAACG [U3C U54G], 0.536.
In the case of GUGCCGUUGGCGUAAUGGUAACGCGUCUCCCUCCUACGGGGAAGACCGCGGGUUCGAGUCCCGUACGGAACG [U3G A37C A40G U47C], the yeast fitness is at most 0.5.
GUGCCGUUGGCGUAAUGGUAACGCGUCUCCCUCCUCAGGAGAAGCCUGCGGGUUCGAAUCCCGUACGCAUCG [U3G A36C A45C G58A G68C A70U]: the yeast fitness was at most 0.5.
The result for GUGCCGUUGGCGUUAUGGUAACGCGUCUUCCUCCUAGGGAGAAGACUGCGAGUUCGAGUCCCGUACGGAACG [U3G A14U C29U A37G G51A] reads at most 0.5; that for GUCCCGUUGGCGUAAUGGUAACGCGUCUCCCUCCUAAGGAGAAGACUGCGGGUUCGAGUCCCGAACGGAACG [U3C U64A], 0.792; that for GUCCCGUUGGCGUAAUGGUAACGCGUCUCCCUCCUAAGGAGAAGACUGCGGGUUCGAGUCCCGCACGGAACG [U3C U64C], 1.04.
On to GUCCCGUUGGCGUAAUGGUAACGCGGCUCCCUCCUAAGGAGAAGACUGCGGGUUCGAGUCCCGUACCGAACG [U3C U26G G67C], for which the yeast fitness was at most 0.5.
As to GUGCCGUUGGCGUCAUGGUAACGCGUCUCCCUCCUAAGGAGUACACUGCGGGUUCGAGUCCCGUACGGAACG [U3G A14C A42U G44C], the yeast fitness was 0.578.
In the case of GUGCCGUUGGCGUAAUGGUAGCGCGUCUCCGUUCUAAGGAGAUGACUGCGGGUUCAAGUCCCGUACGGUACG [U3G A21G C31G C33U A43U G56A A69U] it was at most 0.5; in that of GUGCCGUUGGCGUUAUGGUAACGCGUCUCCCUCCUAAGGAGAAGACUCUGGGUUCGAGUCACGUACGGAACG [U3G A14U G48C C49U C61A], at most 0.5.
The result for GUGCCGUUGGCGUUUUGGUCACGCGUCUCCCUGCUAAGGUGAAGACUGCGGGUUCGAGUCGCGUACGGAACG [U3G A14U A15U A20C C33G A40U C61G] reads 0.543; that for GUGCCGUUGGCGUAAUGGUCACGCGUCUCCCUCCUAAGGAGAAGACUGCGGGUUCGAGUCCCGUUCGGAACG [U3G A20C A65U], 0.589; that for GUCCCGUUGGCGUAAUGGUAACGCGUCUCCCUCCUAAGGAGAAGACUGCGGGUCCGAGUCGCGUACGGAACG [U3C U54C C61G], 0.577.
The result for GUGCCGUUGGCGUAAUGGUAACGCGUCUCCCUCCUACGGAGAAGACUGCGGGUUCAAGUCCCGUACGGAACG [U3G A37C G56A] reads 0.533; that for GUGCCGUUGGCGUUAUGGUAACGCGUCUUCCUCCUAGGGAGAAGACUGCGGGUUCGAGUCCCGUACGGAACG [U3G A14U C29U A37G], at most 0.5.
GUCCCGUUGGCGUAAUGGUAACGCGUCACCCUCUUAAGGAGAAGACCGCGGGUUCGAGUUCCGUACGGAACG [U3C U28A C34U U47C C60U]: the yeast fitness was at most 0.5.
The result for GUGCCGUUGGCGUAAUGGUCACGCGUCUCCCUCCUAAGGAGAACACCGCGGGUUCGAGUCUCGUACGGAACG [U3G A20C G44C U47C C61U] reads at most 0.5.
In the case of GUGCCGUUGGCGUAAUGGUAACGCGUCUCCCUCCUAAGGAGUAGACUGUGGGUUCGAGUCCCGUACGGAACG [U3G A42U C49U] it was 0.613; in that of GUCCCGUUGGCGUAAUGGUAACGCGUCUCCCACCUAAGGAAAAGAUUGCGGGUUCGAGUCCCGUACGGAACG [U3C U32A G41A C46U], at most 0.5; in that of GUGCCGUUGGCGUCAUGGUAACGCGUCUCCCUCCUAAGGAGAAGACUGCGGGUUCGAGUCCCGUACGGAACG [U3G A14C], 0.773.
For the variant GUGCCGUUGGCGUUAUGGUAACGCGUCUCCCUCCUAAGGAGAAGACUGCGGGUUCGAGUCCCGUACGGAACG [U3G A14U], the yeast fitness came to 0.629.
The result for GUCCCGUUGGCGUAAUGGUAACGCGUCUCCCCCCUAAGGAGAAGACUGCGGGUUCGAGUCCCGUACGGAACG [U3C U32C] reads 0.839; that for GUGCCGUUGGCGUAGUGGUAACACGUCUCCCUCCUAAGGAGAAGACCGCGGGUUCGAGUCCCGUACGGAACG [U3G A15G G23A U47C], at most 0.5.
On to GUGCCGUUGGCGUAAUGGUAACGCGUCUCCCUCCUAAGGAGCAGACUGCGGGUUCGAGUCCCGUACCGAACG [U3G A42C G67C], for which the yeast fitness was at most 0.5.
